Assay results reported in ChEMBL document CHEMBL3616436, “Synthesis, cytotoxicity and antimicrobial activity of thiourea derivatives incorporating 3-(trifluoromethyl)phenyl moiety” (Eur J Med Chem, 2015).
≈ marks a conversion by molar mass, not a printed value. Calls of active or inactive are those of the source. No cut-off for these calls is given here.

Columns and labels:
[1] = molecular target: T1, DNA topoisomerase 4 (Staphylococcus epidermidis) (UniProt Q5HPI6+Q5HPI5); assay: Inhibition of decatenation activity of DNA topoisomerase 4 in hospital methicillin-resistant Staphylococcus epidermidis 76/04 using kDNA as substrate at 32 ug/ml after 1 hr using ethidium bromide staining by agarose gel electrophoresis; type: protein assay
T1 sequence (Q5HPI5 whole entry, looked up): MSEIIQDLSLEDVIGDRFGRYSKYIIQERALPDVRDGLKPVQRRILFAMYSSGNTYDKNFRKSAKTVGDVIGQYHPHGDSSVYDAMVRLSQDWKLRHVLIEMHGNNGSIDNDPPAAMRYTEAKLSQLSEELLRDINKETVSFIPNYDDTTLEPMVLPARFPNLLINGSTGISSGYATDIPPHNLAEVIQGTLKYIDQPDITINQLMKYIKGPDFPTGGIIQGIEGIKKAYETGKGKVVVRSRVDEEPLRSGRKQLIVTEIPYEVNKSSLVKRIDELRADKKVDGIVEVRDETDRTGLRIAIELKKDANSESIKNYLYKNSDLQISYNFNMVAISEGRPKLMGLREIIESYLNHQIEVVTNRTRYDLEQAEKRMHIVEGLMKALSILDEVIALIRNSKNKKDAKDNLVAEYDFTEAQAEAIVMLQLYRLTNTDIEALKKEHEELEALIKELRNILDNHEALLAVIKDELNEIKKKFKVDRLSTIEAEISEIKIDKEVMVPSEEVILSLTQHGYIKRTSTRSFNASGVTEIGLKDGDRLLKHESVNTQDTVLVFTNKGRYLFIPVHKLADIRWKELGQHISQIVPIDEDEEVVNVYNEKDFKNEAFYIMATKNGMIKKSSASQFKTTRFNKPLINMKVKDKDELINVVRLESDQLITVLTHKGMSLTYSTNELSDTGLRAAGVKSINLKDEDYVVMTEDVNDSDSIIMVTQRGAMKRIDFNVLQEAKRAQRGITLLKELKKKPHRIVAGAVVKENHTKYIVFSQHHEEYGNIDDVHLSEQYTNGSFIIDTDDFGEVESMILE
T1 sequence (Q5HPI6 whole entry, looked up): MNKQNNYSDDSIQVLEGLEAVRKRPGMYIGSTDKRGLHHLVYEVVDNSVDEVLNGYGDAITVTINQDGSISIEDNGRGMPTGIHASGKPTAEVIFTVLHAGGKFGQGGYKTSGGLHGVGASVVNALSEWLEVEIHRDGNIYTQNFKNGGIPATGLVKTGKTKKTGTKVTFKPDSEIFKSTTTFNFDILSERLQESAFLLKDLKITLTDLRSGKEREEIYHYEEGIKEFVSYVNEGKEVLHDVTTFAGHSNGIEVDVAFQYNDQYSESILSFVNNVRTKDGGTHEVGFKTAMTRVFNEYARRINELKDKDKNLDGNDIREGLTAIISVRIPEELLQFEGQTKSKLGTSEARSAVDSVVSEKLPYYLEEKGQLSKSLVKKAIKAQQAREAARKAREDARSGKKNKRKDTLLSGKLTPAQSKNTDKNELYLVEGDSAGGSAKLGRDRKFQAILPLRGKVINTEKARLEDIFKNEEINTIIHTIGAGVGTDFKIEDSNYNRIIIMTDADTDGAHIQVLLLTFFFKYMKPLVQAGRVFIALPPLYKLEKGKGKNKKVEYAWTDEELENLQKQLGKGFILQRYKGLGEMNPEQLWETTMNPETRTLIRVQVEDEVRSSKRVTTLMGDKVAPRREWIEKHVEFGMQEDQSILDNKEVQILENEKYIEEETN

[2] = test system: Staphylococcus epidermidis; assay: Inhibition of biofilm formation in Staphylococcus epidermidis 24/04 at 8 ug/ml after 24 hrs using MTT staining by spectrophotometer analysis; type: functional; settings: 24/04, 24 h
[3] = molecular target: T2, Topoisomerase IV (Staphylococcus aureus) (UniProt P0C1U9+P0C1S7); assay: Inhibition of decatenation activity of DNA topoisomerase 4 in Staphylococcus aureus NCTC 4163 using kDNA as substrate at 1 to 4 ug/ml […] using ethidium bromide staining by agarose gel electrophoresis; type: protein-complex assay
[4] = molecular target: T1, DNA topoisomerase 4 (Staphylococcus epidermidis); assay: Inhibition of decatenation activity of DNA topoisomerase 4 in hospital methicillin-resistant Staphylococcus epidermidis 62/04 using kDNA as substrate at 32 ug/ml after 1 hr using ethidium bromide staining by agarose gel electrophoresis; type: protein assay
[5] = molecular target: T1, DNA topoisomerase 4 (Staphylococcus epidermidis); assay: Inhibition of decatenation activity of DNA topoisomerase 4 in hospital methicillin-resistant Staphylococcus epidermidis 76/04 using kDNA as substrate at 1 to 4 ug/ml after 1 hr using ethidium bromide staining by agarose gel electrophoresis; type: protein assay
[6] = molecular target: T2, Topoisomerase IV (Staphylococcus aureus); assay: Inhibition of decatenation activity of DNA topoisomerase 4 in hospital methicillin-resistant Staphylococcus aureus 57/05 using kDNA as substrate at 1 to 4 ug/ml after 1 hr using ethidium bromide staining by agarose gel electrophoresis; type: protein-complex assay
[7] = molecular target: T2, Topoisomerase IV (Staphylococcus aureus); assay: Inhibition of decatenation activity of DNA topoisomerase 4 in hospital methicillin-resistant Staphylococcus aureus 57/05 using kDNA as substrate at 32 ug/ml after 1 hr using ethidium bromide staining by agarose gel electrophoresis; type: protein-complex assay
[8] = test system: Staphylococcus epidermidis; assay: Inhibition of biofilm formation in Staphylococcus epidermidis 76/04 at 8 ug/ml after 24 hrs using MTT staining by spectrophotometer analysis; type: functional; settings: 76/04, 24 h
Summary of the method: (§1)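 Methicillin-resistant hospital isolates or ATCC strains of S. epidermidis were grown overnight in tryptone soy broth with 0.5% glucose. Inoculum of 10^7 CFU/mL was mixed 1:1 with compound in TSB-glucose and incubated 24 h at 37 °C. Non-adherent cells were washed off with PBS, and wells were stained with MTT (0.5% in PBS) for 2 h at 37 °C. Stain was solubilized in DMSO/glycine buffer and read at A554. Inhibition is relative to drug-free control; quadruplicates.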

[9] = molecular target: T2, Topoisomerase IV (Staphylococcus aureus); assay: Inhibition of decatenation activity of DNA topoisomerase 4 in hospital methicillin-resistant Staphylococcus aureus 80/05 using kDNA as substrate at 1 to 4 ug/ml after 1 hr using ethidium bromide staining by agarose gel electrophoresis; type: protein-complex assay
[10] = Cytotoxicity against human HaCaT cells assessed as cell viability at 16 uM after 24 hrs by MTT assay relative to control; type: cell-based; settings: read-out: Activity
Summary of the method: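 HaCaT keratinocytes, 2.5x10^4 cells/well, in DMEM with 2% FBS, exposed 24 h to 16 µM compound, then 2 h with 0.5 mg/ml MTT; formazan dissolved in 0.04 M HCl/isopropanol, A570; viability as % of untreated control absorbance; three independent experiments in triplicate.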

[11] = molecular target: T2, Topoisomerase IV (Staphylococcus aureus); assay: Inhibition of decatenation activity of DNA topoisomerase 4 in hospital methicillin-resistant Staphylococcus aureus 79/05 using kDNA as substrate at 1 to 4 ug/ml after 1 hr using ethidium bromide staining by agarose gel electrophoresis; type: protein-complex assay
[12] = molecular target: T1, DNA topoisomerase 4 (Staphylococcus epidermidis); assay: Inhibition of decatenation activity of DNA topoisomerase 4 in hospital methicillin-resistant Staphylococcus epidermidis 31/04 using kDNA as substrate at 32 ug/ml after 1 hr using ethidium bromide staining by agarose gel electrophoresis; type: protein assay
[13] = test system: Staphylococcus epidermidis; assay: Inhibition of biofilm formation in Staphylococcus epidermidis ATCC 12228 after 24 hrs using MTT staining by spectrophotometer analysis; type: functional, organism-based; settings: ATCC 12228, 24 h
Summary of the method: (§2)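 Biofilm was grown for 24 h at 37 °C in TSB with 0.5% glucose from 10^7 CFU/mL inoculum, mixed 1:1 with compound. Final concentrations were 0.125–4 or 0.25–8 µg/ml. Wells were PBS-washed and MTT-stained for 2 h at 37 °C, solubilized in DMSO/glycine buffer and read at 554 nm. IC50 (50% inhibition of biofilm formation) was taken from the dose-response curve; quadruplicates.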

[14] = molecular target: T2, Topoisomerase IV (Staphylococcus aureus); assay: Inhibition of decatenation activity of DNA topoisomerase 4 in hospital methicillin-resistant Staphylococcus aureus 573/11 using kDNA as substrate at 1 to 4 ug/ml after 1 hr using ethidium bromide staining by agarose gel electrophoresis; type: protein-complex assay
[15] = test system: Staphylococcus epidermidis; assay: Inhibition of biofilm formation in Staphylococcus epidermidis 151/04 at 8 ug/ml after 24 hrs using MTT staining by spectrophotometer analysis; type: functional; settings: 151/04, 24 h
[16] = molecular target: T1, DNA topoisomerase 4 (Staphylococcus epidermidis); settings: 16/04, at 1 to 4 µg/mL
[17] = test system: Staphylococcus epidermidis; assay: Inhibition of biofilm formation in Staphylococcus epidermidis 62/04 at 8 ug/ml after 24 hrs using MTT staining by spectrophotometer analysis; type: functional; settings: 62/04, 24 h; summary of the method: as §1
[18] = test system: Staphylococcus epidermidis; assay: Inhibition of biofilm formation in Staphylococcus epidermidis 63/04 at 8 ug/ml after 24 hrs using MTT staining by spectrophotometer analysis; type: functional; settings: 63/04, 24 h; summary of the method: as §1
[19] = molecular target: T1, DNA topoisomerase 4 (Staphylococcus epidermidis); assay: Inhibition of decatenation activity of DNA topoisomerase 4 in hospital methicillin-resistant Staphylococcus epidermidis 63/04 using kDNA as substrate at 32 ug/ml after 1 hr using ethidium bromide staining by agarose gel electrophoresis; type: protein assay
[20] = test system: Staphylococcus epidermidis; assay: Inhibition of biofilm formation in Staphylococcus epidermidis 76/04 after 24 hrs using MTT staining by spectrophotometer analysis; type: functional, organism-based; settings: 76/04, 24 h; summary of the method: as §2
[21] = molecular target: T1, DNA topoisomerase 4 (Staphylococcus epidermidis); assay: Inhibition of decatenation activity of DNA topoisomerase 4 in hospital methicillin-resistant Staphylococcus epidermidis 62/04 using kDNA as substrate at 1 to 4 ug/ml after 1 hr using ethidium bromide staining by agarose gel electrophoresis; type: protein assay
[22] = molecular target: T2, Topoisomerase IV (Staphylococcus aureus); assay: Inhibition of decatenation activity of DNA topoisomerase 4 in hospital methicillin-resistant Staphylococcus aureus 573/11 using kDNA as substrate at 32 ug/ml after 1 hr using ethidium bromide staining by agarose gel electrophoresis; type: protein-complex assay
[23] = molecular target: T2, Topoisomerase IV (Staphylococcus aureus); assay: Inhibition of decatenation activity of DNA topoisomerase 4 in Staphylococcus aureus NCTC 4163 using kDNA as substrate at 32 ug/ml […] using ethidium bromide staining by agarose gel electrophoresis; type: protein-complex assay
[24] = test system: HaCaT; assay: Cytotoxicity against human HaCaT cells assessed as cell mortality at 16 uM after 24 hrs by LDH release assay relative to control; type: cell-based
Summary of the method: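 HaCaT cells in DMEM with 2% FBS exposed 24 h to 16 µM compound; LDH released into supernatant measured with commercial kit at 490 nm; % release = (test − untreated low control)/(10% Triton X-100 high control − low control) × 100; three independent experiments in triplicate.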

[25] = molecular target: T2, Topoisomerase IV (Staphylococcus aureus); assay: Inhibition of decatenation activity of DNA topoisomerase 4 in hospital methicillin-resistant Staphylococcus aureus 522/11 using kDNA as substrate at 32 ug/ml after 1 hr using ethidium bromide staining by agarose gel electrophoresis; type: protein-complex assay

SMILES	inhibition [1]	inhibition at 8 µg/mL [2] [%]	inhibition [3]	inhibition [4]	inhibition [5]	inhibition [6]	inhibition [7]	inhibition at 8 µg/mL [8] [%]	inhibition [9]	inhibition [11]	inhibition [12]	IC50 [13] [µg/mL]	inhibition [14]	inhibition [16]	inhibition [19]	IC50 [20] [µg/mL]	inhibition [21]	inhibition [22]	inhibition [23]	inhibition [25]	further results
FC(F)(F)c1cccc(NC(=S)Nc2cccc(Br)c2)c1	Active	70	Active	Active	Active	Active	Active	70	Active	Active	Active	2.8 (≈ 7.46 µM)	Active	Active	Active	2.98 (≈ 7.94 µM)	Active	Active	Active	Active	viability at 24 h, 16 µM [10]: 91%; inhibition at 8 µg/mL [15]: 70%; inhibition at 8 µg/mL [17]: 80%; inhibition at 8 µg/mL [18]: 70%; Activity [24]: 0%
Fc1ccc(NC(=S)Nc2cccc(C(F)(F)F)c2)cc1Cl	Active	40	Active	Active	Active	Active	Active	40	Active	Active	Active	1.62 (≈ 4.65 µM)	Active	Active	Active	2.85 (≈ 8.17 µM)	Active	Active	Active	Active	viability at 24 h, 16 µM [10]: 89.8%; inhibition at 8 µg/mL [15]: 40%; inhibition at 8 µg/mL [17]: 40%; inhibition at 8 µg/mL [18]: 40%; Activity [24]: 8%
O=C(O)c1cn(C2CC2)c2cc(N3CCNCC3)c(F)cc2c1=O [CIPROFLOXACIN]	Active	–	Active	Active	Active	Active	Active	–	Active	Active	Active	7 (≈ 21.1 µM)	Active	Active	Active	7.93 (≈ 23.9 µM)	Active	Active	Active	Active	–
